Laboratory results taken from ChEMBL document CHEMBL5724801, “EUbOPEN Chemogenomics Library - Multiplex” (2024).
Several values for one entry are separate records, joined by “and”; a condition that tells them apart may be missing. Equal entries are not always repeated.

Test system: U2OS
Assay: Multiplex assay against U2OS
Format: toxicity, cell-based
Conditions: human
Method in brief: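 Tubulin, mitochondrial-mass and membrane-permeability phenotypes are per cents of healthy-nucleus cells. Cells were gated by CellPathfinder machine learning into Hoechst high-intensity objects or normal cells, normal cells into healthy, pyknosed or fragmented nuclei, and pyknosed cells into mitotic or apoptotic. Before that, live cells stained at seeding with Hoechst33342, BioTracker Green Microtubule Cytoskeleton Dye, MitoTracker Red and Annexin V Alexa Fluor 680 were imaged on a CQ1 microscope at 37°C and 5% CO2 after compound addition.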

[1] = 12 h, 1 µM, compound concentration 1 uM
[2] = 12 h, 10 µM, compound concentration 10 uM
[3] = 24 h, 1 µM, compound concentration 1 uM
[4] = 24 h, 10 µM, compound concentration 10 uM
[5] = 48 h, 1 µM, compound concentration 1 uM
[6] = 48 h, 10 µM, compound concentration 10 uM

CC(C)c1noc(N2CCC(COc3ccc(-c4ccc(S(C)(=O)=O)cc4)nc3)CC2)n1 [GSK-1292263]
Population Apoptotic (%) [1]: 72% and 100%
Population Fragmented Nuclei (%) [1]: 27% and 16%
Population Healthy Nuclei (%) [1]: 62% and 77%
Population Hoechst High Intensity Objects (%) [1]: 2% and 1%
Population Membrane Permeable-Phenotype (%) [1]: 3% and 4%
Population Mitochondria Different-Phenotype (%) [1]: 2% and 0%
Population Normal (%) [1]: 97% and 98%
Population Pyknosed Nuclei (%) [1]: 10% and 5%
Population Tubulin-Different-Phenotype (%) [1]: 0% and 2%
Total Cell Count [1]: 177 and 114
Population Apoptotic (%) [2]: 90% and 100%
Population Fragmented Nuclei (%) [2]: 31% and 20%
Population Healthy Nuclei (%) [2]: 60% and 73%
Population Hoechst High Intensity Objects (%) [2]: 2% and 0%
Population Membrane Permeable-Phenotype (%) [2]: 10%
Population Mitochondria Different-Phenotype (%) [2]: 6% and 8%
Population Mitotic Cells (%) [2]: 10% and 0%
Population Normal (%) [2]: 97% and 100%
Population Pyknosed Nuclei (%) [2]: 7% and 5%
Population Tubulin-Different-Phenotype (%) [2]: 6%
Total Cell Count [2]: 262 and 134
Population Apoptotic (%) [3]: 63% and 66%
Population Fragmented Nuclei (%) [3]: 32% and 15%
Population Healthy Nuclei (%) [3]: 57% and 77%
Population Hoechst High Intensity Objects (%) [3]: 1% and 0%
Population Membrane Permeable-Phenotype (%) [3]: 5% and 2%
Population Mitochondria Different-Phenotype (%) [3]: 2%
Population Mitotic Cells (%) [3]: 36% and 33%
Population Normal (%) [3]: 98% and 99%
Population Pyknosed Nuclei (%) [3]: 9% and 6%
Population Tubulin-Different-Phenotype (%) [3]: 3% and 1%
Total Cell Count [3]: 236 and 145
Population Apoptotic (%) [4]: 92% and 66%
Population Fragmented Nuclei (%) [4]: 25% and 15%
Population Healthy Nuclei (%) [4]: 65% and 75%
Population Hoechst High Intensity Objects (%) [4]: 0% and 2%
Population Membrane Permeable-Phenotype (%) [4]: 10% and 6%
Population Mitochondria Different-Phenotype (%) [4]: 3% and 5%
Population Normal (%) [4]: 99% and 97%
Population Pyknosed Nuclei (%) [4]: 9% and 8%
Population Tubulin-Different-Phenotype (%) [4]: 3% and 2%
Total Cell Count [4]: 284 and 143
Population Apoptotic (%) [5]: 77% and 90%
Population Fragmented Nuclei (%) [5]: 23% and 15%
Population Healthy Nuclei (%) [5]: 69% and 74%
Population Hoechst High Intensity Objects (%) [5]: 2% and 1%
Population Membrane Permeable-Phenotype (%) [5]: 3% and 6%
Population Mitochondria Different-Phenotype (%) [5]: 3% and 2%
Population Mitotic Cells (%) [5]: 22% and 10%
Population Normal (%) [5]: 97% and 98%
Population Pyknosed Nuclei (%) [5]: 6% and 10%
Population Tubulin-Different-Phenotype (%) [5]: 2% and 1%
Total Cell Count [5]: 339 and 201
Population Apoptotic (%) [6]: 87% and 83%
Population Fragmented Nuclei (%) [6]: 22% and 12%
Population Healthy Nuclei (%) [6]: 68% and 77%
Population Hoechst High Intensity Objects (%) [6]: 4% and 1%
Population Membrane Permeable-Phenotype (%) [6]: 6% and 5%
Population Mitochondria Different-Phenotype (%) [6]: 2% and 4%
Population Mitotic Cells (%) [6]: 12% and 16%
Population Normal (%) [6]: 95% and 98%
Population Pyknosed Nuclei (%) [6]: 9%
Population Tubulin-Different-Phenotype (%) [6]: 2% and 4%
Total Cell Count [6]: 354 and 189

O=S(=O)(c1ccccc1)c1cnc2c(N3CCNCC3)cccc2c1 [INTEPIRDINE]
Population Apoptotic (%) [1]: 76% and 70%
Population Fragmented Nuclei (%) [1]: 23% and 17%
Population Healthy Nuclei (%) [1]: 68% and 71%
Population Hoechst High Intensity Objects (%) [1]: 1% and 0%
Population Membrane Permeable-Phenotype (%) [1]: 6% and 7%
Population Mitochondria Different-Phenotype (%) [1]: 3% and 6%
Population Mitotic Cells (%) [1]: 23% and 30%
Population Normal (%) [1]: 98% and 100%
Population Pyknosed Nuclei (%) [1]: 7% and 11%
Population Tubulin-Different-Phenotype (%) [1]: 4% and 7%
Population Apoptotic (%) [2]: 58% and 85%
Population Fragmented Nuclei (%) [2]: 25% and 10%
Population Healthy Nuclei (%) [2]: 61% and 79%
Population Hoechst High Intensity Objects (%) [2]: 3% and 2%
Population Membrane Permeable-Phenotype (%) [2]: 23% and 12%
Population Mitochondria Different-Phenotype (%) [2]: 11% and 13%
Population Mitotic Cells (%) [2]: 41% and 14%
Population Normal (%) [2]: 96% and 97%
Population Pyknosed Nuclei (%) [2]: 12% and 10%
Population Tubulin-Different-Phenotype (%) [2]: 14% and 10%
Total Cell Count [2]: 204 and 139
Population Apoptotic (%) [3]: 80% and 69%
Population Fragmented Nuclei (%) [3]: 22% and 14%
Population Healthy Nuclei (%) [3]: 67% and 73%
Population Hoechst High Intensity Objects (%) [3]: 2% and 0%
Population Membrane Permeable-Phenotype (%) [3]: 7% and 3%
Population Mitochondria Different-Phenotype (%) [3]: 2% and 3%
Population Mitotic Cells (%) [3]: 19% and 30%
Population Normal (%) [3]: 97% and 99%
Population Pyknosed Nuclei (%) [3]: 9% and 12%
Population Tubulin-Different-Phenotype (%) [3]: 4% and 1%
Total Cell Count [3]: 319 and 108
Population Apoptotic (%) [4]: 72% and 77%
Population Fragmented Nuclei (%) [4]: 23% and 10%
Population Healthy Nuclei (%) [4]: 60% and 77%
Population Hoechst High Intensity Objects (%) [4]: 3% and 0%
Population Membrane Permeable-Phenotype (%) [4]: 17% and 10%
Population Mitochondria Different-Phenotype (%) [4]: 14% and 17%
Population Mitotic Cells (%) [4]: 27% and 22%
Population Normal (%) [4]: 96% and 99%
Population Pyknosed Nuclei (%) [4]: 16% and 11%
Population Tubulin-Different-Phenotype (%) [4]: 10% and 6%
Total Cell Count [4]: 233 and 156
Population Apoptotic (%) [5]: 89% and 76%
Population Fragmented Nuclei (%) [5]: 15% and 13%
Population Healthy Nuclei (%) [5]: 70% and 68%
Population Hoechst High Intensity Objects (%) [5]: 3%
Population Membrane Permeable-Phenotype (%) [5]: 6% and 3%
Population Mitochondria Different-Phenotype (%) [5]: 4% and 2%
Population Mitotic Cells (%) [5]: 10% and 23%
Population Normal (%) [5]: 96%
Population Pyknosed Nuclei (%) [5]: 14% and 18%
Population Tubulin-Different-Phenotype (%) [5]: 4% and 2%
Total Cell Count [5]: 416 and 148
Population Apoptotic (%) [6]: 78% and 95%
Population Fragmented Nuclei (%) [6]: 22% and 13%
Population Healthy Nuclei (%) [6]: 59% and 75%
Population Hoechst High Intensity Objects (%) [6]: 4% and 2%
Population Membrane Permeable-Phenotype (%) [6]: 15% and 10%
Population Mitochondria Different-Phenotype (%) [6]: 7% and 12%
Population Normal (%) [6]: 95% and 97%
Population Pyknosed Nuclei (%) [6]: 17% and 11%
Population Tubulin-Different-Phenotype (%) [6]: 6% and 4%
Total Cell Count [6]: 302 and 201
